# Source: PubChem BioAssay (several laboratories)
# Beta apoptosis: blocks beta cell apoptosis. INS-1E cytokine-induced death, ATP luminescence, 48 h; percent of positive-control rescue, neutral wells zero. protection from apoptosis, % (no concentration beside the values). AID 435005. 300,000 compounds, 0.8% hits;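 active means Every replicate reaches about 75%, or at least half do and their mean reaches it too, limit read from the data; inconclusive means At least half of replicates reach the limit but their mean does not; inactive means Under half of replicates reach the limit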;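 further: 0% = cytokine-treated negative control wells and 100% = positive control rescue; higher means more ATP so stronger rescue from cytokine killing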
# SKKanGAS inh: SKKanGAS growth inhibition. S. pyogenes SKKanGAS, kanamycin growth, BacTiter-Glo, 6 h. inhibition, % at 7.5 µM. 300,000 compounds, 1.3% hits. AID 1662;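 active means mean replicate score, as percent of positive control median, at least 50; inconclusive means mean below 50 but one replicate at or above 50; inactive means mean and every replicate below 50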;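 further: strain carries kanamycin resistance gene driven by streptokinase promoter and grows in 40 µg/ml kanamycin; loss of luminescence reflects streptokinase promoter inhibition or plain growth inhibition; 0% = median of DMSO wells and 100% = positive control at its reference dose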
# CSC inhib: cancer stem cell inhibition; cancer stem cell-like cells viability, luminescence; inhibition, % at 7.5 µM; 300,000 compounds, 1.1% hits; in the data active means inhibition above about 75%; inconclusive means no clear call, values can overlap the other calls; tested in HMLE shEcad cells
# Mdm2-MdmX inh: disrupts the human Mdm2-MdmX interaction; AID 485346; inhibition, % at 8 µM; O15151+Q00987; SaOS-2 split-luciferase Mdm2/MdmX complementation, luminescence; 330,000 compounds, 3% hits;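 active means inhibition of at least 50% at 8 µM in the primary screen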
# Target sequence (O15151 whole entry, looked up): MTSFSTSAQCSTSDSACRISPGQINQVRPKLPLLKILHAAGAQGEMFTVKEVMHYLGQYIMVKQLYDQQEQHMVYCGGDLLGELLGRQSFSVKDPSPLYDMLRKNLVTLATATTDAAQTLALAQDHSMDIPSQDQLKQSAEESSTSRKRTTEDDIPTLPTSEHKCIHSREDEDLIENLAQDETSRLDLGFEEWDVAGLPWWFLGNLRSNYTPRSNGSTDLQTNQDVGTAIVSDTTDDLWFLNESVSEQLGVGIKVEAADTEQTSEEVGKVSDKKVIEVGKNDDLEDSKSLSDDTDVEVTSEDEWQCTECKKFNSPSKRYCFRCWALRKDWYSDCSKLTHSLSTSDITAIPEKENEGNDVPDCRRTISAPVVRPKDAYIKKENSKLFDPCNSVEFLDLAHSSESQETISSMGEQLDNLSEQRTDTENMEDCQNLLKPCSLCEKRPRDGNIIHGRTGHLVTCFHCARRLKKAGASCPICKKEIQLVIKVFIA
# Target sequence (Q00987 whole entry, looked up): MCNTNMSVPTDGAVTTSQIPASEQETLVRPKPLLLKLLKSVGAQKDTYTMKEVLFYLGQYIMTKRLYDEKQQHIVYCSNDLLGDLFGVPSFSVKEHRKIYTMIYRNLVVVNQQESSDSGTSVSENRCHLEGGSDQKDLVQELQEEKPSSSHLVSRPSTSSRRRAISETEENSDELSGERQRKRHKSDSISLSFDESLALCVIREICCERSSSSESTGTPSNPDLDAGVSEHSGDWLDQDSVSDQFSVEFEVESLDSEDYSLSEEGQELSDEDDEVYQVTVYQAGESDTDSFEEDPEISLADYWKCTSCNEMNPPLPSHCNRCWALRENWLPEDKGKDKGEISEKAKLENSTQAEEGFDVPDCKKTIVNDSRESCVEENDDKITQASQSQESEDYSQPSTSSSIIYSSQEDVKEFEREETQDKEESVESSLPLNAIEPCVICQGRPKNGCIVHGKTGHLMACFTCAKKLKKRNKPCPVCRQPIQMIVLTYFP
# T cruzi inh: T. cruzi replication inhibition. T. cruzi beta-gal in NIH3T3, luminescence, 90 h. inhibition, % (test concentration not listed). 300,000 compounds, 1.4% hits. AID 1885;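 active means mean inhibition across valid replicates above about 55%, limit read from the data; inconclusive means mean below that limit but half or more replicates reach it; inactive means mean below it, under half of replicates reach it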;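 further: signal also drops with host cell toxicity which is not excluded here; 0% = plate median of DMSO wells and 100% = zero luminescence signal; higher percent means less beta-gal luminescence so fewer parasites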
#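 System: NIH/3T3 fibroblasts plus reporter T. cruzi. Medium: DMEM plus 2% FBS. Probe or stimulus: 5000 reporter trypomastigotes per well. Compound: single 50 nL compound addition per well in DMSO. Incubation: co-culture of at least 90 h after 3 h attachment. Detection: GalScreen β-gal luminescence, detergent lysis, 60 min. Evaluation: parasite load inhibition, %.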
# Lmaj promast: Leishmania major promastigote growth inhibition. Leishmania major promastigotes, resazurin fluorescence viability. inhibition, % at 10 µM. 200,000 compounds, 9% hits. AID 1063; in the data active means inhibition above about 50%;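 further: promastigotes grown with compound for 44 hours at 28 °C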
# The depositor's hits bear a star; ? = inconclusive; · = no result given. In the library only some 9.4% were active in any assay of this set; here they are far more common.
SMILES,Beta apoptosis,SKKanGAS inh,CSC inhib,Mdm2-MdmX inh,T cruzi inh,Lmaj promast
CCCOc1cccc(-c2nn(-c3ccccc3)cc2/C=C(\C#N)C(=O)NCCCn2ccnc2)c1,-4,21,8,13,31,89*
COc1cc(N)ccc1NC(=O)c1cccs1,0,10,-6,15,1,73*
COc1ccccc1NC(=O)c1ccc([N+](=O)[O-])cc1[N+](=O)[O-],10,-5,-27,-3,?,85*
C=CCn1c(CNc2ccccc2)nnc1SCC(=O)N/N=C/c1ccc(O)cc1O,0,15,86*,29,15,-3
CCOC(=O)C1C(=O)CC(C)(O)C(C(=O)OCC)C1c1ccc([N+](=O)[O-])cc1 (stereo not given),-1,-2,-7,15,17,·
CC1CCCC(C)N1C(=C(Cl)Cl)C(=C1SCCS1)[N+](=O)[O-] (stereo not given),10,6,40,8,27,16
COc1ccc(CCN2CC(C(=O)N(C)CC(=O)Nc3cccc(F)c3)CC2=O)cc1OC (stereo not given),0,-1,1,20,2,·
COc1ccc(OC)c(C(=O)NC(CC(N)=O)c2ccc(NC(C)C)c([N+](=O)[O-])c2)c1 (stereo not given),-3,-3,2,6,-7,·
CCOC(=O)c1c(-c2ccc(OC)cc2)csc1NC(=O)C1CCCO1 (stereo not given),5,1,66,3,7,52*
CC(=O)N1CCC(=NNc2ccc(S(=O)(=O)N3CCOCC3)cc2[N+](=O)[O-])CC1,-6,-6,-8,8,9,-2
COc1ccc(-c2csc(C3=C(O)CN(Cc4ccc(S(N)(=O)=O)cc4)C3=N)n2)cc1OC,-2,-10,-15,46,-15,-5
c1cncc(CNC2CCCc3ccccc32)c1 (stereo not given),-6,-3,-13,-9,0,43
CC(=O)c1ccc(OCCCCCCCOc2ccc(C(C)=O)cc2)cc1,·,-3,0,-20,-3,·
CC1CC(C)CN(CC(O)COC2CC(C)CC(C)(C)C2)C1 (stereo not given),2,-9,33,1,12,·
Cn1c(=O)c2c(SCc3cccnc3)nc(C3CC3)nc2n(C)c1=O,12,-10,2,25,9,53*
COc1cc(/C=C/C(=O)Nc2cccc(S(=O)(=O)NC3=NCCCCC3)c2)ccc1OCC#N,1,1,20,16,-10,·
CCOC(=O)C1(Cc2ccc(Cl)cc2)CCN(C2CCC2)CC1,-4,-7,6,-20,-3,·
CCOc1ccccc1NC(=O)COC(=O)c1cc[n+]([O-])cc1,-6,-2,7,13,-1,·
COc1ccc(-c2nc(-c3ccccc3)c(-c3cc([N+](=O)[O-])ccc3C)[nH]2)cc1OC,7,19,33,19,38,65*
COC(=O)CSC1=C(C#N)C(c2ccccc2F)CC(=O)N1 (stereo not given),0,1,0,-1,3,·
O=C(N/N=C/c1cc(Cl)ccc1O)c1ccc(Br)cc1,112*,·,100*,·,·,99*
CCOc1ccc(/C=N/NC(=O)Cc2csc(Nc3cccc(C(F)(F)F)c3)n2)cc1,-4,80*,-3,21,5,12
Cc1ccc(-c2nc3ccccc3c(=O)o2)cc1,-3,-3,2,-6,8,·
COc1ccc(NC(=O)CN(C)C(=O)/C=C/c2cn(-c3ccccc3)nc2-c2ccc(C)cc2)cc1,7,58*,11,20,72*,·
CN1C(=O)C2(OCCCO2)c2ccccc21,-12,0,-9,30,-5,·
SMILES,Beta apoptosis,SKKanGAS inh,CSC inhib,Mdm2-MdmX inh,T cruzi inh,Lmaj promast
CCOC(=O)N1CCC(=NNc2ccnc3cc(Cl)ccc23)CC1,-11,·,-12,13,-1,61*
COc1ccc(Cl)c(Cn2c(NCCCN(C)C)nc3c2c(=O)n(C)c(=O)n3C)c1,-1,1,-14,15,34,100*
CCOC(=O)/C=C1\Nc2ccccc2OC1=O,-2,2,4,26,-25,64*
Cn1nnnc1SCc1nc2scc(-c3ccccc3)c2c(=O)[nH]1,1,-3,-8,23,-10,·
Cc1ccc(CNc2nc(-c3cccs3)nc3ccccc23)cc1,6,29,92*,24,34,76*
COc1ccc(CNC(=O)C(=O)NCc2cccnc2)cc1,-3,-21,-1,8,-9,-10
CN(C)c1cccc(C(=O)OCc2cc(=O)oc3cc(O)ccc23)c1,4,42,31,-72,-17,-6
CCc1ccc(OCC(=O)Nc2ccc(-c3nc4ccccc4o3)c(O)c2)cc1,2,-5,9,-58,-7,0
COCCN(C(=S)Nc1cccc(C)c1)C(C)c1cccs1 (stereo not given),3,-7,-11,9,-17,2
O=C(CCN1C(=O)/C(=C/c2ccccc2)SC1=S)Nc1ccccn1,0,1,17,5,-14,·
CCOc1ccccc1NC(=S)NC1CCCCC1,-2,-9,2,3,4,92*
COc1ccccc1N(C)S(=O)(=O)c1ccc(C(=O)Nc2ccc(N3CCOCC3)cc2)cc1,-2,3,-1,23,15,99*
COCCCNc1nc2ccccc2nc1NS(=O)(=O)c1ccc(C)cc1C,4,25,3,-20,20,·
CCN(c1cccc(C(F)(F)F)c1)S(=O)(=O)c1ccc2c(c1)CCN2C(C)=O,3,7,-3,14,15,60*
CCN(CC)CCN(Cc1cc2cc3c(cc2[nH]c1=O)OCO3)C(=S)NCc1ccco1,-3,0,-6,18,15,3
Clc1ccc(OCCn2ccnc2)c(Br)c1,-1,-3,10,1,-10,31
CC(c1ccco1)N(C(=O)c1ccccc1NS(=O)(=O)c1ccc(Cl)c([N+](=O)[O-])c1)c1ccccn1 (stereo not given),-11,4,·,6,6,81*
OCCC1CN(Cc2cnc(-c3ccccc3)s2)CCN1C1CCCC1 (stereo not given),-5,2,37,10,19,80*
Cc1ccccc1NS(=O)(=O)c1cc(C(=O)Nc2cccc(N(C)S(C)(=O)=O)c2)ccc1C,-2,16,11,30,8,97*
CC(=O)Nc1nc(NC(=O)/C=C/c2ccccc2)n(-c2ccccc2)n1,13,97*,14,29,27,95*
Cc1ccccc1OCC(=O)OCC(=O)Nc1ccc2c(c1)OCO2,-11,·,-23,17,·,·
CCCN1CCN(CCCNC(=O)c2cc3c(=O)oc4ccc(C)cc4c3s2)CC1,0,5,-13,33,12,·
CCOc1ccc2nc(NC(=O)c3cnc(C)cn3)sc2c1,3,42,5,35,31,6
CN(C)C(=S)N=Nc1[nH]c2ccccc2c1O,23,39,10,31,48,97*
Cc1cc(-c2c(C)[nH]n(-c3ccc(Cl)cc3)c2=O)n(-c2ccc(Cl)cc2)n1,8,101*,26,-1,-40,-11
